# Measured values of several laboratories.
# Protocols differ between the studies behind these lines.
# Action: inhibitor
# MET: Hepatocyte growth factor receptor (MET, Homo sapiens, UniProt P08581)
Compound,target,test,test system,conditions,inhibition [%]
CNC(=O)c1cc(Oc2ccc(NC(=O)Nc3ccc(Cl)c(C(F)(F)F)c3)cc2)ccn1,MET,enzyme activity,,0.3 µM,-22
CNc1cc(Oc2cc(C(=O)Nc3cc(N4CCN(C)CC4)cc(C(F)(F)F)c3)ccc2C)ncn1,MET,"target engagement in cells, chemoproteomics",Huh-7,1 µM,-18.4
COc1cc2ncnc(Nc3ccc(Oc4ccccc4)cc3C)c2cc1OC,MET,enzyme activity,,1 µM,-1
COc1cc2nccc(Oc3ccc(NC(=O)c4c5n(n(-c6ccc(F)cc6)c4=O)CCCC5)cc3)c2cc1OC,MET,enzyme activity,,0.1 µM,98
CNC(=O)c1cc2c(Oc3ccc(NC(=O)C4(C(=O)Nc5ccc(F)cc5)CC4)cc3)ccnc2cc1OC,"Hepatocyte growth factor receptor (MET, Homo sapiens, UniProt P08581, M1250T)","enzyme activity, radiometric",,1 µM,99
CN(C)C1CCN(CC#Cc2nn(C3CCCC3)c3nc(NCc4ccccc4)ncc23)C1 (stereo not drawn),MET,"enzyme activity, FRET",,10 µM,72
COc1cc2ncnc(Nc3ccc(Oc4ccccc4)c(C)c3C)c2cc1OC,MET,enzyme activity,,1 µM,8
O=C(CSc1nc2nccnc2c(=O)n1CCc1ccccc1)Nc1nccs1,MET,enzyme activity,,10 µM,-2
CC/C(=N\NC(=O)NCc1cccc(O)c1)c1ccc(O)c(C)c1O,MET,enzyme activity,,0.1 µM,1.1
